Assay results taken from ChEMBL document CHEMBL4364333, “High-throughput screening of bioactive compounds via new catalytic reaction in the pooled mixture” (Bioorg Med Chem Lett, 2019).
Activity calls are given as the source filed them. The calls are words filed in the database; no cut-off is given here.

Key:
Assay type in all cases: cell-based
HeLa [1] = test: Cytotoxicity against human HeLa cells expressing alkaline phosphatase assessed as reduction in cell viability at 40 uM incubated for 3 hrs by WST-1 assay
Method in brief: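 HeLa cells stably expressing soluble secretory alkaline phosphatase, seeded at equal numbers, exposed to diluted test material for 3 h. Cytotoxicity read out as the number of live cells.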

HeLa [2] = test: Inhibition of alkaline phosphatase secretion in human HeLa cells incubated for 3 hrs
Method in brief: (§1)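 HeLa cells stably expressing soluble secretory alkaline phosphatase, seeded at equal numbers, exposed to diluted test material for 3 h. Secretion read out as alkaline phosphatase enzymatic activity in the culture medium.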

HeLa [3] = test: Inhibition of alkaline phosphatase secretion in human HeLa cells at 50 uM incubated for 3 hrs
Method in brief: (§2)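 HeLa cells stably expressing soluble secretory alkaline phosphatase, seeded at equal cell numbers, were incubated with the test sample for 3 h. Alkaline phosphatase enzymatic activity in the culture medium was measured as the secretion read-out. Live cell number was counted in parallel to assess cytotoxicity.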

HeLa [4] = test: Inhibition of alkaline phosphatase secretion in human HeLa cells at 40 uM incubated for 3 hrs; method in brief: as §1
HeLa [5] = test: Inhibition of alkaline phosphatase secretion in human HeLa cells at 18 uM incubated for 3 hrs; method in brief: as §2

Row | Compound | Activity (HeLa [1]) | further results
1 | Fc1ccc2[nH]cc(C(c3c[nH]c4ccccc34)C(F)(F)F)c2c1 (centres undefined) | Non-Toxic | –
2 | Cn1cc(C(c2cn(C)c3ccccc23)C(F)(F)F)c2ccccc21 | Non-Toxic | –
3 | COc1ccc2[nH]cc(C(c3c[nH]c4ccccc34)C(F)(F)F)c2c1 (centres undefined) | Non-Toxic | inhibition (HeLa [2]): Active
4 | Fc1cc(F)c2c(c1)[C@H]1CCC[C@H]1C(c1cccnc1)N2 (some centres undefined) | – | inhibition (HeLa [3]): Active
5 | FC(F)(F)C(c1c[nH]c2ccccc12)c1c[nH]c2ccccc12 | Non-Toxic | inhibition (HeLa [4]): Active
6 | FC(F)(F)C(F)(F)C(c1c[nH]c2ccc(Br)cc12)c1c[nH]c2ccc(Br)cc12 | Non-Toxic | –
7 | C[C@H]1CCC/C=C/[C@@H]2C[C@H](O)C[C@H]2[C@H](O)/C=C/C(=O)O1 | – | inhibition (HeLa [5]): Active
8 | Cn1cc(C(c2c[nH]c3ccccc23)C(F)(F)C(F)(F)F)c2ccccc21 (centres undefined) | Non-Toxic | –
9 | Fc1ccc2[nH]cc(C(c3c[nH]c4ccc(F)cc34)C(F)(F)F)c2c1 | Non-Toxic | –
10 | FC(F)(F)C(F)(F)C(c1c[nH]c2ccccc12)c1c[nH]c2ccccc12 | Non-Toxic | inhibition (HeLa [2]): Active
11 | Cn1cc(C(c2cn(C)c3ccccc23)C(F)(F)C(F)(F)F)c2ccccc21 | Non-Toxic | –
12 | Cn1cc(C(c2c[nH]c3ccccc23)C(F)(F)F)c2ccccc21 (centres undefined) | Non-Toxic | –
13 | FC(F)(F)C(c1c[nH]c2ccccc12)c1c[nH]c2ccc(Br)cc12 (centres undefined) | Non-Toxic | inhibition (HeLa [2]): Active
14 | FC(F)(F)C(c1c[nH]c2ccc(Br)cc12)c1c[nH]c2ccc(Br)cc12 | Non-Toxic | inhibition (HeLa [2]): Active
